In brackets after ≈: the same amount, converted by molar mass. Activity calls are given as the source filed them. The calls are words filed in the database; no cut-off is given here. Residues, ends and D or L forms follow the SMILES beside them. *: point of attachment. Boc = CC(C)(C)OC(=O)*; NHBn = c1ccc(CN*)cc1

Data set [1] relates to Staphylococcus aureus. Kind of data set: Antibacterial activity against Staphylococcus aureus ATCC 29213 after […] hrs by alamar blue dye based CLSI method. Format: functional. (Resazurin is reduced to fluorescent resorufin, in cell work by metabolically active cells.)
Data set [2] can be described thus: Selectivity index, ratio of cytotoxicity against African green monkey VERO cells to IC50 for Cryptococcus neoformans ATCC 90113. Format: toxicity, cell-based. The settings on record: read-out: Selectivity Index.
Data set [3] is described as follows: Selectivity index, ratio of cytotoxicity against human SKOV3 cells to IC50 for Staphylococcus aureus ATCC 29213. The settings on record: read-out: Selectivity Index. It counts as toxicity, cell-based. Summed up: (§1)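 Selectivity index is the ratio CTX/IC50. For CTX, cells were seeded at 25 000 per well and grown 24 h, then exposed to peptide up to 10 μg/mL for 48 h, with viability by neutral red uptake. […] The inoculum was 5 × 10^5 CFU/mL, with OD530 read before and after incubation.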

The nature of data set [4]: Selectivity index, ratio of cytotoxicity against African green monkey VERO cells to IC50 for methicillin-resistant Staphylococcus aureus ATCC 33591. It counts as toxicity, cell-based. The settings on record: read-out: Selectivity Index. Summed up: (§2)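 Selectivity index is the ratio CTX/IC50. For CTX, cells were seeded at 25 000 per well and grown 24 h, then given peptide up to 10 μg/mL for 48 h, with neutral red uptake read-out. […] OD530 was read before and after 16−20 h at 35 °C.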

A short description of data set [5]: Selectivity index, ratio of cytotoxicity against human SK-MEL cells to IC50 for Staphylococcus aureus ATCC 29213. Format: toxicity, cell-based. The settings on record: read-out: Selectivity Index. The gist of the method: as §1
A short description of data set [6]: Selectivity index, ratio of cytotoxicity against pig LLC-PK1 cells to IC50 for Staphylococcus aureus ATCC 29213. Format: toxicity, cell-based. The settings on record: read-out: Selectivity Index. Summed up: as §1
The subject of data set [7] is Escherichia coli. Kind of data set: Antibacterial activity against Escherichia coli ATCC 35218 after 16 to 20 hrs by alamar blue dye based CLSI method. Format: functional.
In data set [8] the test system is Vero. Description: Cytotoxicity against African green monkey Vero cells assessed as reduction in cell viability after 48 hrs by neutral red uptake assay. It counts as cell-based. The settings on record: chlorocebus sabaeus. The gist of the method:
(§3)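 Cells seeded at 25 000 per well and grown 24 h to confluence, then exposed to peptides up to 10 μg/mL for 48 h; viability by modified neutral red uptake; doxorubicin positive control, DMSO negative control.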

Data set [9] relates to Candida. Kind of data set: Antifungal activity against Candida. It counts as functional.
A short description of data set [10]: Selectivity index, ratio of cytotoxicity against human SK-MEL cells to IC50 for Cryptococcus neoformans ATCC 90113. It counts as toxicity, cell-based. The following applies: read-out: Selectivity Index.
Data set [11] in a line: Selectivity index, ratio of cytotoxicity against human SKOV3 cells to IC50 for Cryptococcus neoformans ATCC 90113. The following applies: read-out: Selectivity Index. It counts as toxicity, cell-based.
The subject of data set [12] is SK-MEL. Kind of data set: Cytotoxicity against human SK-MEL cells assessed as reduction in cell viability after 48 hrs by neutral red uptake assay. It counts as cell-based. Summed up: as §3
Data set [13] can be described thus: Selectivity index, ratio of cytotoxicity against pig LLC-PK1 cells to IC50 for methicillin-resistant Staphylococcus aureus ATCC 33591. It counts as toxicity, cell-based. The following applies: read-out: Selectivity Index. Summed up:
as §2

A short description of data set [14]: Selectivity index, ratio of cytotoxicity against human BT549 cells to IC50 for Cryptococcus neoformans ATCC 90113. It counts as toxicity, cell-based. The settings on record: read-out: Selectivity Index.
Data set [15] concerns Aspergillus. Kind of data set: Antifungal activity against Aspergillus. Format: functional.
Data set [16] has as its system Cryptococcus neoformans. Description: Antifungal activity against Cryptococcus neoformans ATCC 90113 after 70 to 74 hrs by alamar blue dye based CLSI method. It counts as functional.
For data set [17], the system named is Staphylococcus aureus. Kind of data set: Antibacterial activity against methicillin-resistant Staphylococcus aureus ATCC 33591 after 16 to 20 hrs by alamar blue dye based CLSI method. It counts as functional.
A short description of data set [18]: Selectivity index, ratio of cytotoxicity against pig LLC-PK1 cells to IC50 for Cryptococcus neoformans ATCC 90113. It counts as toxicity, cell-based. The following applies: read-out: Selectivity Index.
Data set [19] is described as follows: Selectivity index, ratio of cytotoxicity against human SKOV3 cells to IC50 for methicillin-resistant Staphylococcus aureus ATCC 33591. It counts as toxicity, cell-based. The settings on record: read-out: Selectivity Index. Summed up: as §2
The subject of data set [20] is BT-549. Description: Cytotoxicity against human BT549 cells assessed as reduction in cell viability after 48 hrs by neutral red uptake assay. It counts as cell-based. The settings on record: bt-549, 48 h. Summed up: as §3
The nature of data set [21]: Selectivity index, ratio of cytotoxicity against human BT549 cells to IC50 for Staphylococcus aureus ATCC 29213. The following applies: read-out: Selectivity Index. It counts as toxicity, cell-based. Summed up:
as §1

The test system of data set [22] is SK-OV-3. Kind of data set: Cytotoxicity against human SKOV3 cells assessed as reduction in cell viability after 48 hrs by neutral red uptake assay. Format: cell-based. The settings on record: sk-ov-3, 48 h. Summed up: as §3
Data set [23] is described as follows: Selectivity index, ratio of cytotoxicity against African green monkey VERO cells to IC50 for Staphylococcus aureus ATCC 29213. It counts as toxicity, cell-based. The following applies: read-out: Selectivity Index. The gist of the method:
as §1

The nature of data set [24]: Selectivity index, ratio of cytotoxicity against human SK-MEL cells to IC50 for methicillin-resistant Staphylococcus aureus ATCC 33591. It counts as toxicity, cell-based. The settings on record: read-out: Selectivity Index. The gist of the method:
as §2

The subject of data set [25] is LLC-PK1. Kind of data set: Cytotoxicity against pig LLC-PK1 cells assessed as reduction in cell viability after 48 hrs by neutral red uptake assay. It counts as cell-based, Sus scrofa. The settings on record: llc-pk1, 48 h. Summed up: as §3
Data set [26] in a line: Selectivity index, ratio of cytotoxicity against human BT549 cells to IC50 for methicillin-resistant Staphylococcus aureus ATCC 33591. It counts as toxicity, cell-based. The settings on record: read-out: Selectivity Index. Summed up:
as §2

Consider `COC(=O)[C@H](Cc1c[nH]c(-c2ccc(C(C)(C)C)cc2)n1)NC(=O)[C@H](Cc1c[nH]c2ccccc12)NC(=O)[C@@H](N)Cc1c[nH]c(-c2ccc(C(C)(C)C)cc2)n1`, for which the IC50 (usually the point on the concentration scale where inhibition reaches its midpoint) in [1] turned out to be 4.33 µg/mL (≈ 5.72 µM); in data set [16], 0.83 µg/mL (≈ 1.1 µM); in [17], 6.71 µg/mL (≈ 8.86 µM). The MBC in [1] and in [17] was greater than 20 µg/mL each time. The minimum inhibitory concentration (MIC) (commonly the least concentration at which growth counts as inhibited) in [1] was 10 µg/mL (≈ 13.2 µM); in data set [16], 1.25 µg/mL (≈ 1.65 µM); in [17], greater than 20 µg/mL. Besides, the selectivity ratio is greater than 12 in data set [2]; greater than 2.3 in [3]; greater than 1.49 in [4]; greater than 2.3 in [5]; greater than 2.3 in data set [6]; greater than 12 in data set [10]. The selectivity ratio in data set [11] is greater than 12; in data set [13], greater than 1.49; in data set [14] it was greater than 12; in data set [18], greater than 12; in data set [19] it was greater than 1.49; in data set [21] it was greater than 2.3. Further, the results for the selectivity ratio in [23], in data set [24] and in [26] were greater than 2.3, greater than 1.49 and greater than 1.49, respectively. The outcome in data set [7], in [9] and in data set [15] was inactive. The Activity in data set [8], in [12], in data set [20], in data set [22] and in data set [25] was greater than 10 µg/mL each time. In addition, the MFC (commonly the lowest tested concentration that kills the fungus rather than only halting it) in data set [16] was determined as 1.25 µg/mL (≈ 1.65 µM).

On to `COC(=O)[C@H](Cc1c[nH]c(-c2ccccc2)n1)NC(=O)[C@H](Cc1c[nH]c2ccccc12)NC(=O)[C@H](Cc1c[nH]c(-c2ccccc2)n1)NC(=O)OC(C)(C)C`, for which the selectivity ratio in data set [2], in data set [10], in data set [11], in [14] and in data set [18] was greater than 1.1 each time. Moreover, the outcome in data set [7], in data set [9] and in data set [15] was inactive. Besides, the Activity in data set [8], in data set [12], in [20], in data set [22] and in data set [25] was greater than 10 µg/mL each time. 9.14 µg/mL (≈ 12.3 µM) corresponded to half-maximal inhibition in [16] (IC50). The compound also had an MFC in data set [16] greater than 20 µg/mL. In addition, the MIC in [16] was greater than 20 µg/mL.

`CC(C)(C)OC(=O)N[C@@H](Cc1c[nH]c(-c2ccccc2)n1)C(=O)N[C@@H](Cc1c[nH]c2ccccc12)C(=O)N[C@@H](Cc1c[nH]c(-c2ccccc2)n1)C(=O)NCc1ccccc1`: the 50% inhibitory concentration (IC50) in data set [1] amounted to 7.6 µg/mL (≈ 9.27 µM); in [16], 1.4 µg/mL (≈ 1.71 µM); in data set [17] it was 10.5 µg/mL (≈ 12.8 µM). Further, the MBC in data set [1] and in [17] was greater than 20 µg/mL in each case. Also, the results for the minimal inhibitory concentration (MIC) in [1], in [16] and in data set [17] were greater than 20 µg/mL, 2.5 µg/mL (≈ 3.05 µM) and greater than 20 µg/mL, respectively. Moreover, the selectivity ratio was greater than 7.1 in [2]; greater than 1.3 in [3]; greater than 1.3 in data set [5]; greater than 1.3 in data set [6]; greater than 7.1 in [10]; greater than 7.1 in [11]. The selectivity ratio was greater than 7.1 in data set [14], greater than 7.1 in data set [18], greater than 1.3 in data set [21] and greater than 1.3 in data set [23]. The outcome in data set [7], in data set [9] and in data set [15] was inactive. Besides, the Activity in data set [8], in [12], in [20], in data set [22] and in data set [25] was greater than 10 µg/mL throughout. The compound further showed a minimal fungicidal concentration (MFC) in [16] of 2.5 µg/mL (≈ 3.05 µM).

In the case of `CC(C)(C)OC(=O)N[C@@H](Cc1cnc[nH]1)C(=O)N[C@@H](Cc1c[nH]c2ccccc12)C(=O)N[C@@H](Cc1cnc[nH]1)C(=O)NCc1ccccc1` (Boc-His-Trp-His-NHBn), the selectivity ratio in data set [2], in data set [10], in [11], in data set [14] and in data set [18] was greater than 12.5 throughout. In addition, the result in [7], in data set [9] and in data set [15] was inactive. The Activity in data set [8], in [12], in [20], in data set [22] and in [25] was greater than 10 µg/mL throughout. In data set [16], this compound showed an MFC of 1.25 µg/mL (≈ 1.87 µM). In data set [16], this compound had an MIC of 1.25 µg/mL (≈ 1.87 µM).

Consider `N[C@@H](Cc1cnc[nH]1)C(=O)N[C@@H](Cc1c[nH]c2ccccc12)C(=O)N[C@@H](Cc1cnc[nH]1)C(=O)NCc1ccccc1` (H-His-Trp-His-NHBn), for which the selectivity ratio in [2], in data set [10], in data set [11], in [14] and in data set [18] was greater than 1.2 throughout. Also, the outcome in [7], in [9] and in data set [15] was inactive. The Activity in data set [8], in [12], in data set [20], in data set [22] and in data set [25] was greater than 10 µg/mL each time. The MFC in data set [16] was 10 µg/mL (≈ 17.6 µM). The same compound yielded an MIC in data set [16] of 10 µg/mL (≈ 17.6 µM).

`N[C@@H](Cc1c[nH]c(-c2ccc(-c3ccccc3)cc2)n1)C(=O)N[C@@H](Cc1c[nH]c2ccccc12)C(=O)N[C@@H](Cc1c[nH]c(-c2ccc(-c3ccccc3)cc2)n1)C(=O)NCc1ccccc1`: the selectivity ratio in data set [2], in data set [10], in [11], in data set [14] and in [18] was greater than 7.1 throughout. Moreover, the result in data set [7], in data set [9] and in data set [15] was inactive. Also, the Activity in [8], in [12], in data set [20], in data set [22] and in data set [25] was greater than 10 µg/mL throughout. Besides, the concentration for half-maximal inhibition (IC50) in data set [16] stood at 1.4 µg/mL (≈ 1.61 µM). This compound returned an MFC in [16] of 2.5 µg/mL (≈ 2.87 µM). Further, 2.5 µg/mL (≈ 2.87 µM) was the least that counted as inhibitory in [16] (MIC).

The values above are taken from ChEMBL document CHEMBL4011658 (J Med Chem, 2017).
